Measured values reported in ChEMBL document CHEMBL1150767, “4-N-, 4-S-, and 4-O-chloroquine analogues: influence of side chain length and quinolyl nitrogen pKa on activity vs chloroquine resistant malaria” (J Med Chem, 2008).

What was measured:
Plasmodium falciparum [1] = experiment: Antimalarial activity against chloroquine-sensitive Plasmodium falciparum HB3 after 72 hrs by SYBR green assay; format: functional, organism-based; details: HB3, 72 h
Procedure, shortened: (§1)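 Sorbitol-synchronized P. falciparum cultures (>95% rings) at 0.5% parasitemia, 1% hematocrit final, exposed to drug dilutions in complete medium 72 h at 37°C; SYBR Green I added, 1 h at 37°C, fluorescence read at 530 nm (490 nm excitation). Each dilution in triplicate; IC50 averaged over at least two separate assays.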

Plasmodium falciparum [2] = experiment: Selectivity for chloroquine-resistant Plasmodium falciparum FCB over chloroquine-sensitive Plasmodium falciparum GCO3 as IC50 ratio by SYBR green assay; format: functional
Plasmodium falciparum [3] = experiment: Antimalarial activity against chloroquine-resistant Plasmodium falciparum FCB after 72 hrs by SYBR green assay; format: functional, organism-based; procedure, shortened: as §1
Plasmodium falciparum [4] = experiment: Selectivity for chloroquine-resistant Plasmodium falciparum Dd2 over chloroquine-sensitive Plasmodium falciparum HB3 as IC50 ratio by SYBR green assay; format: functional
Plasmodium falciparum [5] = experiment: Antimalarial activity against chloroquine-resistant Plasmodium falciparum Dd2 after 72 hrs by SYBR green assay; format: functional, organism-based; details: Dd2, 72 h; procedure, shortened: as §1
Plasmodium falciparum [6] = experiment: Antimalarial activity against chloroquine-sensitive Plasmodium falciparum GCO3 after 72 hrs by SYBR green assay; format: functional, organism-based; details: GCO3, 72 h; procedure, shortened: as §1
Plasmodium falciparum [7] = experiment: Selectivity for chloroquine-resistant Plasmodium falciparum Indochina I over chloroquine-sensitive Plasmodium falciparum Haiti 135 as IC50 ratio by [3H]hypoxanthine uptake; format: functional
Plasmodium falciparum [8] = experiment: Selectivity for chloroquine-resistant Plasmodium falciparum K1 over chloroquine-sensitive Plasmodium falciparum NF54 as IC50 ratio by [3H]hypoxanthine uptake; format: functional
Plasmodium falciparum [9] = experiment: Antimalarial activity against chloroquine-sensitive Plasmodium falciparum NF54 by [3H]hypoxanthine uptake; format: functional, organism-based
[10] = Binding affinity to mu dimeric heme in aqueous solution at pH 7.5
Procedure, shortened: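 Hemin first converted to μ-oxo dimer in mild alkaline solution, then titrated to pH 7.5 with Hepes buffer. Heme titrated with increasing drug (0 – 50 μM); absorbance at 402 nm recorded after each addition. Solvent-only titration served as control. Ka derived from ΔAbs402 plots by Scatchard analysis.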

Plasmodium falciparum [11] = experiment: Drug accumulation in digestive vacuole of chloroquine-sensitive Plasmodium falciparum assessed as vacuolar accumulation ratio at pH 5.6; format: ADME, organism-based
Procedure, shortened: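 Calculated, not measured: Henderson–Hasselbach equation with cytosolic pH 7.4 and digestive vacuole pH 5.6 (CQS), using experimental pKa values.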

[12] = Inhibition of haemozoin formation at pH 5.2 after 18 hrs; format: functional
Procedure, shortened: (§2)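 Cell-free β-hematin formation in 1 mL containing lecithin (2 μg/ml final), hematin (100 μM final), 0.1 M HCl, propionate buffer at stated pH, and drug (0-1000 μM). Triplicates shaken at 37°C for 18 h. Pellets washed with pH 9.0 bicarbonate to remove uncrystallized heme, dried, dissolved in 0.1 M NaOH, and quantified by absorbance at 402 nm against a heme calibration curve.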

Plasmodium falciparum [13] = experiment: Drug accumulation in digestive vacuole of chloroquine-resistant Plasmodium falciparum assessed as vacuolar accumulation ratio at pH 5.2; format: ADME, organism-based
Procedure, shortened: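 Calculated with the Henderson–Hasselbach equation from compound pKa values, taking cytosolic pH 7.4 and DV pH 5.2 for CQR parasites. Experimental pKa came from titrating 10 mM drug in water with 0.1 M NaOH at room temperature, using second-derivative inflection points, three determinations averaged.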

[14] = Inhibition of haemozoin formation at pH 5.6 after 18 hrs; format: functional; procedure, shortened: as §2
Plasmodium falciparum [15] = experiment: Antimalarial activity against chloroquine-resistant Plasmodium falciparum K1 by [3H]hypoxanthine uptake; format: functional, organism-based

SMILES | IC50 (Plasmodium falciparum [1]) [µM] | Ratio IC50 (Plasmodium falciparum [2]) | IC50 (Plasmodium falciparum [3]) [µM] | Ratio IC50 (Plasmodium falciparum [4]) | IC50 (Plasmodium falciparum [5]) [µM] | IC50 (Plasmodium falciparum [6]) [µM] | Ratio IC50 (Plasmodium falciparum [7]) | Ratio IC50 (Plasmodium falciparum [8]) | IC50 (Plasmodium falciparum [9]) [µM] | Ka [10] | logKA [10] | Activity (Plasmodium falciparum [11]) | IC50 [12] [µM] | Activity (Plasmodium falciparum [13]) | IC50 [14] [µM] | IC50 (Plasmodium falciparum [15]) [µM]
CCNCCCCCCNc1ccnc2cc(Cl)ccc12 | 0.019 | 10 | 0.987 | 31.3 | 0.982 | 0.052 |  |  |  |  |  |  |  |  |  | 
CCN(CC)CCCCCOc1ccnc2cc(Cl)ccc12 | 1.87 | 0.624 | 0.93 | 0.54 | 1.01 | 1.49 |  |  |  |  |  |  |  |  |  | 
CCN(CC)CCCCCCOc1ccnc2cc(Cl)ccc12 | 3.06 | 0.524 | 1.19 | 1.36 | 4.16 | 2.27 |  |  |  |  |  |  |  |  |  | 
CCN(CC)CCCCCCSc1ccnc2cc(Cl)ccc12 | 6.02 | 0.742 | 3.3 | 0.683 | 4.11 | 4.45 |  |  |  |  |  |  |  |  |  | 
CCNCCCCCNc1ccnc2cc(Cl)ccc12 | 0.021 | 20.5 | 1.27 | 37.4 | 0.786 | 0.062 |  |  |  |  |  |  |  |  |  | 
CCN(CC)CCNc1ccnc2cc(Cl)ccc12 | 0.013 | 2.3 | 0.03 | 2 | 0.026 | 0.013 | 0.714 | 2.33 | 0.021 |  |  |  |  |  |  | 
CCN(CC)CCCCSc1ccnc2cc(Cl)ccc12 | 7.39 | 0.622 | 3.5 | 0.601 | 4.44 | 5.63 |  |  |  | 8.22 ×10⁴ /M | 4.9 | 64 | 216 | 170 | 155 | 
CCNCCCCNc1ccnc2cc(Cl)ccc12 | 0.018 | 32.8 | 0.854 | 36.1 | 0.649 | 0.026 |  |  |  |  |  |  |  |  |  | 
CCN(CC)CCCCCNc1ccnc2cc(Cl)ccc12 | 0.029 | 7.17 | 0.509 | 12.3 | 0.357 | 0.066 | 9.67 |  |  |  |  |  |  |  |  | 
CCN(CC)CCCCCSc1ccnc2cc(Cl)ccc12 | 2.33 | 0.506 | 0.814 | 0.464 | 1.08 | 1.61 |  |  |  |  |  |  |  |  |  | 
CCN(CC)CC(CN(CC)CC)Oc1ccnc2cc(Cl)ccc12 | 1.49 | 1.7 | 3.83 | 0.866 | 1.29 | 2.25 |  |  |  |  |  |  |  |  |  | 
CCN(CC)CCCCC(CCCCN(CC)CC)Oc1ccnc2cc(Cl)ccc12 | 0.073 | 13.4 | 0.604 | 4.31 | 0.316 | 0.045 |  |  |  |  |  |  |  |  |  | 
CCN(CC)CCCCOc1ccnc2cc(Cl)ccc12 | 2.92 | 0.663 | 1.1 | 0.404 | 1.18 | 1.66 |  |  |  | 8.82 ×10⁴ /M | 5 | 67 | > 1000 | 190 | > 1000 | 
CCN(CC)CCSc1ccnc2cc(Cl)ccc12 | 9.53 | 1.04 | 6.02 | 0.577 | 5.5 | 5.74 |  |  |  |  |  |  |  |  |  | 
CCNCCCNc1ccnc2cc(Cl)ccc12 | 0.007 | 4.25 | 0.085 | 16.4 | 0.115 | 0.02 |  | 24.3 | 0.015 |  |  |  |  |  |  | 0.365
CCN(CC)CCCCCCNc1ccnc2cc(Cl)ccc12 | 0.097 | 6.38 | 0.102 | 0.876 | 0.085 | 0.016 | 11.2 |  |  |  |  |  |  |  |  | 
CCN(CC)CCCOc1ccnc2cc(Cl)ccc12 | 5.1 | 0.996 | 2.33 | 0.549 | 2.8 | 2.34 |  |  |  |  |  |  |  |  |  | 
CCN(CC)CCCC(C)Nc1ccnc2cc(Cl)ccc12 (stereo unspecified) [CHLOROQUINE] |  |  |  |  |  |  |  |  |  |  |  | 3700 | 35 | 23000 | 16 | 
CCN(CC)CCCCNc1ccnc2cc(Cl)ccc12 | 0.012 | 3.69 | 0.181 | 16.6 | 0.199 | 0.049 | 10.2 |  |  | 1.65 ×10⁵ /M | 5.2 | 3700 | 24 | 23000 | 12 | 
CCN(CC)CCCC(CCCN(CC)CC)Oc1ccnc2cc(Cl)ccc12 | 0.094 | 4.75 | 0.352 | 4.35 | 0.409 | 0.074 |  |  |  | 3.47 ×10⁴ /M | 4.5 | 5000 | 199 | 79000 | 687 | 
CCNCCNc1ccnc2cc(Cl)ccc12 | 0.012 | 7.42 | 0.089 | 6.75 | 0.081 | 0.012 |  | 1.25 | 0.021 |  |  |  |  |  |  | 0.133
CCN(CC)CCCSc1ccnc2cc(Cl)ccc12 | 5.6 | 0.465 | 1.61 | 0.475 | 2.66 | 3.46 |  |  |  |  |  |  |  |  |  | 
CCN(CC)CCOc1ccnc2cc(Cl)ccc12 | 5.8 | 0.96 | 5.08 | 0.788 | 4.57 | 5.29 |  |  |  |  |  |  |  |  |  | 
CCN(CC)CCCNc1ccnc2cc(Cl)ccc12 |  | 4.14 | 0.029 | 4.33 | 0.026 | 0.007 | 1.2 | 3.33 | 0.018 |  |  |  |  |  |  | 0.06
